GSTO1 counter: inhibitors of recombinant GSTO1, primary screen, counter-screen for RBBP9 inhibitor project, biochemical, fluorescence polarization | 1.1% of 300,000 active | AID 1974, 2009 | inhibition, % at 5.96 µM | activity-based probe fluorescence polarization;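 active means inhibition above the campaign mean inhibition plus 3 SD, cut at about 35% in these data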;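 further: 0% = GSTO1-1 with DMSO and 100% = wells lacking GSTO1-1 enzyme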
Target sequence (P78417 whole entry, looked up): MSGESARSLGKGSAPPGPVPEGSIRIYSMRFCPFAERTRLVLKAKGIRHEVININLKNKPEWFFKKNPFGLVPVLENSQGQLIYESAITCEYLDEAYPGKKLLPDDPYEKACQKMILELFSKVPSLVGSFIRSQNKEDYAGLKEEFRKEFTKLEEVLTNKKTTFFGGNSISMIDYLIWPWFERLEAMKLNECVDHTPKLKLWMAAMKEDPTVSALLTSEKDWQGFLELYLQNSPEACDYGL
RBBP9 inhibitor: human RBBP9 inhibitors, primary screen, biochemical, fluorescence polarization, FP-Rh probe, HTS | Serine hydrolase RBBP9 (Homo sapiens), O75884 | recombinant RBBP9 | inhibition, % at 7.94 µM | 0.2% of 220,000 active | AID 1515, 2009;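 active means inhibition above the campaign mean of all tested compounds plus 3 SD, cut at about 14% in these data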;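 further: plate controls were DMSO wells with RBBP9 for no effect and wells lacking RBBP9 protein for full effect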
Target sequence (O75884 whole entry, looked up): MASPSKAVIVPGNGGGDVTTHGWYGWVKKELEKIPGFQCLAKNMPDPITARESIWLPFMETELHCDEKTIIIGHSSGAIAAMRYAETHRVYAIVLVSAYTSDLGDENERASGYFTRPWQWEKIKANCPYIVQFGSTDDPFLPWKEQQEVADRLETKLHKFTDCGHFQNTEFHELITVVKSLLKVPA
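System: RBBP9 protein / Buffer or medium: Tris/NaCl buffer pH 8.0 with 0.1% Pluronic / Probe or stimulus: Serine-hydrolase probe FP-Rh, 375 nM pre-mixing / Dosing: 7.94 µM single dose, 0.794% DMSO / Times: enzyme-compound preincubation 30 min, then probe labeling 45 min, 25 °C / Technique: fluorescence polarization (mP), excitation 525 nm, emission 598 nm / Replication: singlicate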
SIAE primary: human SIAE inhibitors, primary screen, biochemical, fluorescence polarization, FP-Rh probe, 1536-well HTS; Sialate O-acetylesterase (Homo sapiens), Q9HAT2; SIAE FP-Rh probe binding; inhibition, % at 9.66 µM; 0.69% of 370,000 active; AID 1053197, 2014;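 active means inhibition above a cutoff: mean of compounds within the control limits plus 3 SD of those, cut at about 17% in these data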;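 further: 0% = plate median of compound wells and 100% = probe without SIAE protein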
PAD4 inh: human PAD4 inhibitors, primary screen, biochemical, fluorescence polarization, 1536-well format. Protein-arginine deiminase type-4 (Homo sapiens), Q9UM07. recombinant PAD4, RCA probe fluorescence polarization. inhibition, % at 6.36 µM. 0.41% of 330,000 active. AID 485272, 2010;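 active means percent inhibition above a cutoff equal to the mean of all tested compounds plus 3 SD, cut at about 15% in these data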;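 further: 0% = PAD4 with RCA probe and DMSO and 100% = probe without PAD4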
PRMT1 FP inh: PRMT1 methyltransferase inhibitors, primary screen, biochemical, fluorescence polarization; Protein arginine N-methyltransferase 1 (Homo sapiens), Q99873; recombinant PRMT1, activity-based probe fluorescence polarization; inhibition, % at 2.79 µM; 1.3% of 370,000 active; AID 652257, 2013;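 active means inhibition above about 21% made by adding two undisclosed values, limit read from the data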
Starred values were filed as active, the others as inactive; . = no result shown. Compounds with a hit are over-represented: about 2.7% of the library has one in this group of screens.

SMILES	GSTO1 counter	RBBP9 inhibitor	SIAE primary	PAD4 inh	PRMT1 FP inh
CC(C)(C)NC(=O)c1nn2c(C(F)(F)F)cc(-c3ccccc3)nc2c1Br	-3	.	-2	-1	2
Oc1ccc2ccc(Cl)cc2c1	.	.	5	.	2
Cn1cnnc1SCC(=O)Nc1ncc([N+](=O)[O-])s1	.	.	-6	-5	7
O=C(O)c1ccc(Nc2nc(-c3ccccc3)c3ccccc3n2)cc1	-3	3	-12	-4	3
CCOC(=O)C(=O)Nc1nccs1	9	-12	4	-3	0
C[C@H]1CCC[C@H](O)CC(=O)c2c(O)cc(O)cc2CC(=O)O1	.	.	1	.	1
O=C1C(=O)N(Cc2cccnc2)C(c2cccc([N+](=O)[O-])c2)/C1=C(\O)c1ccc2c(c1)OCCO2 (centres undefined)	-6	.	2	-1	4
COc1ccc(N2CCN(c3ncnc4sc(C(=O)NCC5CCCO5)c(C)c34)CC2)cc1 (centres undefined)	5	.	0	-1	-4
Cc1nc2sc(C(c3ccco3)N3CCC(C)CC3)c(O)n2n1 (centres undefined)	8	-5	1	4	22*
Cc1[nH]c2ccccc2c1N=Nc1cccc(C(=O)O)c1	8	3	4	-5	5
COC(=O)c1ccc2nc(-c3ccco3)c(Cc3ccccc3)n2c1	.	.	3	.	24*
O=C(O)c1cccc(-n2cccc2/C=C2/NC(=O)N(c3ccc(Cl)cc3)C2=O)c1	.	-7	-2	.	32*
N[C@@H](C(=O)N[C@@H]1C(=O)N2C(C(=O)O)=C(Cl)CS[C@H]12)c1ccccc1	2	-3	3	2	46*
Cc1cc(C)c(S(=O)(=O)NCCSCc2ccco2)c(C)c1	.	.	6	0	24*
Cc1cc(C)c2c(=O)n3c(nc2c1)C(Cc1ccc(O)cc1)NC(=O)c1cc2ccccc2cc1-3 (centres undefined)	.	.	-61	.	3
O=C1c2ccccc2C(=O)N1c1cccc(-c2csc(Nc3ccc4c(c3)OCO4)n2)c1	62*	3	.	-1	.
COC(=O)C1=C(C)Nc2[nH]c(=S)[nH]c(=O)c2C1c1ccc(O)cc1 (centres undefined)	13	-5	1	0	25*
O=C(CSc1cn(CCNC(=O)c2ccccc2)c2ccccc12)NCc1ccco1	6	-5	18*	2	4
O=C(Nc1ccc2[nH]c3c(c2c1)CCCC3)c1ccco1	35*	1	-1	-2	3
Cc1cc(Cl)cc2sc(=S)[nH]c12	.	.	6	.	22*
COc1cccc(/C=N/Nc2ncnc3c2[nH]c2ccc(C)cc23)c1OC	37*	5	1	0	-2
Cc1ccc(Cc2c(-c3ccc(F)cc3)nc3ccc(Br)cn23)cc1	.	.	-2	.	4
COC(=O)NNC(=O)COc1ccccc1C	0	-9	-2	2	4
CC(=O)C(C)Oc1ccc(Cc2ncc(C(F)(F)F)cc2Cl)cc1 (centres undefined)	-1	-4	5	-5	1
N#Cc1c(-c2ccccc2)nc(SCC(=O)Nc2nnc(C(F)(F)F)s2)[nH]c1=O	67*	-5	-4	-5	1
SMILES	GSTO1 counter	RBBP9 inhibitor	SIAE primary	PAD4 inh	PRMT1 FP inh
COc1ccc2cc(C(c3nnnn3C(C)(C)C)N3CCc4ccccc4C3)c(=O)[nH]c2c1 (centres undefined)	3	1	.	-16	.
O=C(NNC1CC(=O)N(c2ccc(F)cc2)C1=O)c1cccnc1 (centres undefined)	15	-8	1	3	9
FC(F)Oc1ccc(-n2cc(-c3ccccc3)[n+]3c2CCCCC3)cc1	2	5	-4	2	-2
CN(c1ccc(C(=O)O)cc1)S(=O)(=O)c1ccccc1	20	-6	-2	3	1
Cc1ccc2c(c1)N(C(=O)CSc1nncn1C)C(C)(C)c1ssc(=S)c1-2	-4	-4	-2	13	29*
CCN(CC)C(=O)c1sc2nc(N3CCOCC3)c3c(c2c1N)CCCC3	6	2	3	-1	24*
Cc1ccc(N2C(=O)CC(NCC3CCCO3)C2=O)cc1 (centres undefined)	9	-3	2	0	45*
Cc1ccccc1Cn1nnc2c1C(=O)c1ccccc1C2=O	38*	1	7	-9	-3
Cc1[nH]n(-c2ccccc2)c(=O)c1C(C[N+](=O)[O-])c1ccc(Cl)cc1 (centres undefined)	61*	8	9	-1	-1
O=C(N/N=C\c1ccc(O)c([N+](=O)[O-])c1)c1ccccc1-n1cccc1	-1	8	4	-3	3
CCCN(CC1CCCO1)C(=O)c1cc(COc2ccc(F)cc2F)on1 (centres undefined)	5	.	5	3	2
CCCCn1c(NC(=O)c2ccc(F)cc2)c(C#N)c2nc3ccccc3nc21	67*	.	.	70*	.
N#CCCN(C(=O)CSc1ccc2c(c1)OCCO2)c1ccccc1	10	-7	5	7	22*
Cc1cnc([N+](=O)[O-])n1CCOC(=O)NC(=O)c1ccc(C(F)(F)F)cc1	8	0	2	-5	-4
COc1ccc2cc(C(=O)N/N=C/c3sc4ccccc4c3O)ccc2c1	-10	-32	1	-13	25*
CC(C)Cc1nnc(NC(=O)CSc2nc(N)cc(=O)[nH]2)s1	47*	1	6	0	4
C=CCN1CN=C(NS(=O)(=O)c2ccc(NC(C)=O)cc2)NC1	8	-2	0	2	1
O=C(O)c1cc(-c2ccco2)nc2ccccc12	7	-7	8	-1	23*
C/C(=N\NC(=O)c1ccc(N(C)C)cc1)c1ccc(C)c(C)c1	1	7	-1	-2	6
CC/C(=N/O)c1cnnc(SC)n1	-7	-5	-6	-3	1
O=C1NC(=S)/C(=C\c2ccc(-c3ccccc3Cl)o2)S1	35*	-2	4	-3	67*
COc1ccc(/C(O)=C2/C(=O)C(=O)N(Cc3ccco3)C2c2cccs2)cc1 (centres undefined)	0	-9	9	-5	24*
O=c1nc(N2CCOCC2)ccn1-c1nc(-c2ccccc2)sc1-c1ccccc1	3	-11	-12	4	-2
CC(C)(C)NC(=O)C(c1cc2ccccc2o1)n1c(=O)c(-c2ccco2)nc2ccccc21 (centres undefined)	.	.	-11	.	23*
CCc1ccc(NS(=O)(=O)c2ccc3[nH]cc(C(=O)NCC4CCCO4)c(=O)c3c2)cc1 (centres undefined)	9	-11	-11	-12	-1
SMILES	GSTO1 counter	RBBP9 inhibitor	SIAE primary	PAD4 inh	PRMT1 FP inh
CC(=O)Nc1ccc(S(=O)(=O)NCCSCc2ccccc2Cl)cc1	54*	-6	3	-2	-1
Oc1ccc(N2CCN(Cc3cc4c(cc3Br)OCCO4)CC2)cc1	2	.	10	2	23*
Nc1sc2c(c1C(=O)NCCc1ccccc1)CCCC2	.	.	13	.	36*
Nc1ccccc1Sc1nc2ccccc2[nH]1	12	5	18*	6	52*
O=C(C1CCCN(C2CC(=O)N(c3ccc(F)cc3)C2=O)C1)N1CCCC1 (centres undefined)	.	.	-3	.	16
CCOC(=O)c1c(C)[nH]c(C)c1S(=O)(=O)N1c2ccccc2CC1C (centres undefined)	-1	.	-2	7	2
CCOc1ccc(NC(=O)CSc2nccn(-c3ccc4c(c3)OCCO4)c2=O)cc1	10	.	-1	-4	22*

Screening data: PubChem BioAssay, The Scripps Research Institute Molecular Screening Center
